Data from ChEMBL document CHEMBL1142894, “Preparation of 5-aryl-3-alkylthio-l,2,4-triazoles and corresponding sulfones with antiinflammatory-analgesic activity” (Bioorg Med Chem, 2007).
Calls of active or inactive are those of the source. The calls are words filed in the database; no cut-off is given here.

Columns and labels:
[1] = system: Mus musculus; test: Gastric-ulcerogenic effect in Swiss albino mouse assessed as lesions at 25 mg/kg, po; type: functional, organism-based; parameters: dose 25 mg/kg
Procedure, shortened: (§1)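 Mice killed under deep ether anesthesia 3 h after the writhing test; the oral dose in 0.5% CMC was the one used in that test. Stomachs removed, opened along the great curvature and examined under a dissecting microscope for lesions or bleeding. Reported as ratio of ulceration; n = 6.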

[2] = system: Mus musculus; test: Inhibition of p-benzoquinone-induced writhing in Swiss albino mouse at 25 mg/kg, po relative to control; type: functional
Procedure, shortened: (§2)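 Mice, n = 6 per group, dosed orally with a suspension in 0.5% sodium CMC. 60 min later, 0.1 ml/10 g of 2.5% […] p-benzoquinone in distilled water given ip. Abdominal writhes counted per animal for 15 min, starting 5 min after injection. Expressed as % change in mean writhing count versus vehicle controls.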

[3] = system: Mus musculus; test: Inhibition of p-benzoquinone-induced writhing in Swiss albino mouse at 100 mg/kg, po relative to control; type: functional; procedure, shortened: as §2
[4] = system: Mus musculus; test: Inhibition of carrageenan-induced paw edema in Swiss albino mouse at 50 mg/kg, po after 180 mins relative to control; type: functional; settings: 3 h
Procedure, shortened: (§3)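 Oral dosing in 0.5% CMC; vehicle to controls. Then carrageenan (0.5 mg/25 ll, freshly suspended in 154 mM saline) injected into the right hind paw subplantar tissue; saline into the left paw. Right-left footpad thickness difference measured by dial gauge calliper every 90 min over 6 h. Inhibition % is relative to vehicle control. n = 6; mean ± SEM.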

[5] = system: Mus musculus; test: Analgesic activity against p-benzoquinone-induced abdominal constriction in Swiss albino mouse assessed as number of writhings at 100 mg/kg, po; type: functional, Abdomen
Procedure, shortened: (§4)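 Test samples given orally in 0.5% CMC; vehicle to controls. 60 min later, 2.5% (v/v) p-benzoquinone in distilled water, 0.1 ml/10 g, given i.p. Mice housed singly; writhes counted for 15 min starting 5 min after injection. Activity is % change from vehicle controls. n = 6; mean ± SEM.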

[6] = system: Mus musculus; test: Antiinflammatory activity against carrageenan-induced paw edema in Swiss albino mouse assessed as swelling thickness at 200 mg/kg, po after 270 mins; type: functional; procedure, shortened: as §3
[7] = system: Mus musculus; test: Antiinflammatory activity against carrageenan-induced paw edema in Swiss albino mouse assessed as swelling thickness at 100 mg/kg, po after 270 mins; type: functional; procedure, shortened: as §3
[8] = system: Mus musculus; test: Inhibition of carrageenan-induced paw edema in Swiss albino mouse at 50 mg/kg, po after 90 mins relative to control; type: functional; settings: 1.5 h
Procedure, shortened: (§5)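 Mice, n = 6 per group. Test agent given orally as a suspension in 0.5% sodium CMC in distilled water; controls received vehicle only. Afterwards, 0.5 mg/25 ll carrageenan in saline (154 mM NaCl) injected subplantar into the right hind paw, saline into the left. Right-minus-left footpad thickness measured by dial gauge caliper every 90 min for 6 h. Inhibition is relative to vehicle-control group means.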

[9] = system: Mus musculus; test: Analgesic activity against p-benzoquinone-induced abdominal constriction in Swiss albino mouse assessed as number of writhings at 50 mg/kg, po; type: functional, Abdomen; procedure, shortened: as §4
[10] = system: Mus musculus; test: Antiinflammatory activity against carrageenan-induced paw edema in Swiss albino mouse assessed as swelling thickness at 50 mg/kg, po after 180 mins; type: functional; procedure, shortened: as §3
[11] = system: Mus musculus; test: Inhibition of carrageenan-induced paw edema in Swiss albino mouse at 100 mg/kg, po after 90 mins relative to control; type: functional; settings: 1.5 h; procedure, shortened: as §3
[12] = system: Mus musculus; test: Antiinflammatory activity against carrageenan-induced paw edema in Swiss albino mouse assessed as swelling thickness at 25 mg/kg, po after 180 mins; type: functional; procedure, shortened: as §3
[13] = system: Mus musculus; test: Acute toxicity in Swiss albino mouse assessed as lethal effect at 25 mg/kg/day, po after 72 hrs; type: organism-based; parameters: route oral; settings: in vivo
Procedure, shortened: (§6)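 Oral single dose suspended in 0.5% carboxymethylcellulose, given after a 24 h fast; food and water returned 1 h after dosing. Vehicle-only controls. Mice observed at 1 h, then once daily for 72 h, for toxic signs and mortality.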

[14] = system: Mus musculus; test: Antiinflammatory activity against carrageenan-induced paw edema in Swiss albino mouse assessed as swelling thickness at 100 mg/kg, po after 180 mins; type: functional; procedure, shortened: as §3
[15] = system: Mus musculus; test: Inhibition of carrageenan-induced paw edema in Swiss albino mouse at 100 mg/kg, po after 270 mins relative to control; type: functional; settings: 4.5 h; procedure, shortened: as §3
[16] = system: Mus musculus; test: Antiinflammatory activity against carrageenan-induced paw edema in Swiss albino mouse assessed as swelling thickness at 50 mg/kg, po after 90 mins; type: functional; procedure, shortened: as §3
[17] = system: Mus musculus; test: Antiinflammatory activity against carrageenan-induced paw edema in Swiss albino mouse assessed as swelling thickness at 25 mg/kg, po after 90 mins; type: functional; procedure, shortened: as §3
[18] = system: Mus musculus; test: Gastric-ulcerogenic effect in Swiss albino mouse assessed as lesions at 100 mg/kg, po; type: functional, organism-based; parameters: dose 100 mg/kg; procedure, shortened: as §1
[19] = system: Mus musculus; test: Acute toxicity in Swiss albino mouse assessed as lethal effect at 100 mg/kg/day, po after 72 hrs; type: organism-based; parameters: route oral; settings: in vivo; procedure, shortened: as §6
[20] = system: Mus musculus; test: Acute toxicity in Swiss albino mouse assessed as lethal effect at 200 mg/kg/day, po after 72 hrs; type: organism-based; parameters: route oral; settings: in vivo; procedure, shortened: as §6
[21] = system: Mus musculus; test: Antiinflammatory activity against carrageenan-induced paw edema in Swiss albino mouse assessed as swelling thickness at 200 mg/kg, po after 360 mins; type: functional; procedure, shortened: as §3
[22] = system: Mus musculus; test: Antiinflammatory activity against carrageenan-induced paw edema in Swiss albino mouse assessed as swelling thickness at 100 mg/kg, po after 360 mins; type: functional; procedure, shortened: as §3
[23] = system: Mus musculus; test: Antiinflammatory activity against carrageenan-induced paw edema in Swiss albino mouse assessed as swelling thickness at 25 mg/kg, po after 270 mins; type: functional; procedure, shortened: as §3
[24] = system: Mus musculus; test: Inhibition of carrageenan-induced paw edema in Swiss albino mouse at 100 mg/kg, po after 360 mins relative to control; type: functional; settings: 6 h; procedure, shortened: as §3
[25] = system: Mus musculus; test: Antiinflammatory activity against carrageenan-induced paw edema in Swiss albino mouse assessed as swelling thickness at 50 mg/kg, po after 360 mins; type: functional; procedure, shortened: as §3
[26] = system: Mus musculus; test: Inhibition of p-benzoquinone-induced writhing in Swiss albino mouse at 50 mg/kg, po relative to control; type: functional; procedure, shortened: as §2
[27] = system: Mus musculus; test: Antiinflammatory activity against carrageenan-induced paw edema in Swiss albino mouse assessed as swelling thickness at 25 mg/kg, po after 360 mins; type: functional; procedure, shortened: as §3
[28] = system: Mus musculus; test: Antiinflammatory activity against carrageenan-induced paw edema in Swiss albino mouse assessed as swelling thickness at 200 mg/kg, po after 90 mins; type: functional; procedure, shortened: as §3
[29] = system: Mus musculus; test: Acute toxicity in Swiss albino mouse assessed as lethal effect at 50 mg/kg/day, po after 72 hrs; type: organism-based; parameters: route oral; settings: in vivo; procedure, shortened: as §6
[30] = system: Mus musculus; test: Inhibition of p-benzoquinone-induced writhing in Swiss albino mouse at 200 mg/kg, po relative to control; type: functional; procedure, shortened: as §2
[31] = system: Mus musculus; test: Antiinflammatory activity against carrageenan-induced paw edema in Swiss albino mouse assessed as swelling thickness at 50 mg/kg, po after 270 mins; type: functional; procedure, shortened: as §3
[32] = system: Mus musculus; test: Antiinflammatory activity against carrageenan-induced paw edema in Swiss albino mouse assessed as swelling thickness at 100 mg/kg, po after 90 mins; type: functional; procedure, shortened: as §3
[33] = system: Mus musculus; test: Gastric-ulcerogenic effect in Swiss albino mouse assessed as lesions at 50 mg/kg, po; type: functional, organism-based; parameters: dose 50 mg/kg; procedure, shortened: as §1
[34] = system: Mus musculus; test: Inhibition of carrageenan-induced paw edema in Swiss albino mouse at 50 mg/kg, po after 270 mins relative to control; type: functional; settings: 4.5 h; procedure, shortened: as §5
[35] = system: Mus musculus; test: Antiinflammatory activity against carrageenan-induced paw edema in Swiss albino mouse assessed as swelling thickness at 200 mg/kg, po after 180 mins; type: functional; procedure, shortened: as §3
[36] = system: Mus musculus; test: Inhibition of carrageenan-induced paw edema in Swiss albino mouse at 50 mg/kg, po after 360 mins relative to control; type: functional; settings: 6 h; procedure, shortened: as §5
[37] = system: Mus musculus; test: Analgesic activity against p-benzoquinone-induced abdominal constriction in Swiss albino mouse assessed as number of writhings at 25 mg/kg, po; type: functional, Abdomen; procedure, shortened: as §4
[38] = system: Mus musculus; test: Inhibition of carrageenan-induced paw edema in Swiss albino mouse at 100 mg/kg, po after 180 mins relative to control; type: functional; settings: 3 h; procedure, shortened: as §3
[39] = system: Mus musculus; test: Analgesic activity against p-benzoquinone-induced abdominal constriction in Swiss albino mouse assessed as number of writhings at 200 mg/kg, po; type: functional, Abdomen; procedure, shortened: as §4

**Q.** With CCS(=O)(=O)c1nc(-c2ccc(Br)cc2)n[nH]1 as the compound, how does the Activity [1] read?
**A.** Its Activity is “Active”.

**Q.** What about the inhibition in vivo at 25 mg/kg [2] of the same compound?
**A.** Its inhibition in vivo at 25 mg/kg is 20.4%.

**Q.** And the inhibition in vivo at 100 mg/kg [3]?
**A.** The inhibition in vivo at 100 mg/kg was 25.6%.

**Q.** And the inhibition in vivo at 50 mg/kg [4]?
**A.** The inhibition in vivo at 50 mg/kg was 26.8%.

**Q.** And the Activity [5]?
**A.** The Activity was 35.2.

**Q.** And the Activity [6]?
**A.** Its Activity is 68.5 10^-2mm.

**Q.** And the Activity [7]?
**A.** Its Activity is 45.7 10^-2mm.

**Q.** And the inhibition in vivo at 50 mg/kg [8]?
**A.** Its inhibition in vivo at 50 mg/kg is 35.2%.

**Q.** And the Activity [9]?
**A.** Its Activity is 35.9.

**Q.** What about the Activity [10] of the same compound?
**A.** Its Activity is 43.5 10^-2mm.

**Q.** And the inhibition in vivo at 100 mg/kg [11]?
**A.** The inhibition in vivo at 100 mg/kg was 28.3%.

**Q.** And the Activity [12]?
**A.** Its Activity is 62.8 10^-2mm.

**Q.** And the Activity [13]?
**A.** Its Activity is “Non-toxic”.

**Q.** What about the Activity [14] of the same compound?
**A.** The Activity was 38.3 10^-2mm.

**Q.** And the inhibition in vivo at 100 mg/kg [15]?
**A.** Its inhibition in vivo at 100 mg/kg is 22.3%.

**Q.** And the Activity [16]?
**A.** The Activity was 40.4 10^-2mm.

**Q.** And the Activity [17]?
**A.** The Activity was 54.6 10^-2mm.

**Q.** And the Activity [18]?
**A.** Its Activity is “Active”.

**Q.** And the Activity [19]?
**A.** Its Activity is “Non-toxic”.

**Q.** And the Activity [20]?
**A.** The Activity was “Non-toxic”.

**Q.** What about the Activity [21] of the same compound?
**A.** The Activity was 76.2 10^-2mm.

**Q.** What about the Activity [22] of the same compound?
**A.** Its Activity is 49.9 10^-2mm.

**Q.** What about the Activity [23] of the same compound?
**A.** The Activity was 67.8 10^-2mm.

**Q.** And the inhibition in vivo at 100 mg/kg [24]?
**A.** Its inhibition in vivo at 100 mg/kg is 27.5%.

**Q.** What about the Activity [25] of the same compound?
**A.** The Activity was 50.4 10^-2mm.

**Q.** And the inhibition in vivo at 50 mg/kg [26]?
**A.** The inhibition in vivo at 50 mg/kg was 30.2%.

**Q.** And the Activity [27]?
**A.** Its Activity is 75.1 10^-2mm.

**Q.** What about the Activity [28] of the same compound?
**A.** The Activity was 57.4 10^-2mm.

**Q.** What about the Activity [29] of the same compound?
**A.** The Activity was “Non-toxic”.

**Q.** What about the inhibition in vivo at 200 mg/kg [30] of the same compound?
**A.** The inhibition in vivo at 200 mg/kg was 1.6%.

**Q.** What about the Activity [31] of the same compound?
**A.** Its Activity is 49.1 10^-2mm.

**Q.** And the Activity [32]?
**A.** The Activity was 32.1 10^-2mm.

**Q.** And the Activity [33]?
**A.** The Activity was “Active”.

**Q.** What about the inhibition in vivo at 50 mg/kg [34] of the same compound?
**A.** The inhibition in vivo at 50 mg/kg was 24.2%.

**Q.** And the Activity [35]?
**A.** Its Activity is 61.5 10^-2mm.

**Q.** And the inhibition in vivo at 50 mg/kg [36]?
**A.** The inhibition in vivo at 50 mg/kg was 30%.

**Q.** What about the Activity [37] of the same compound?
**A.** The Activity was 40.9.

**Q.** And the inhibition in vivo at 100 mg/kg [38]?
**A.** The inhibition in vivo at 100 mg/kg was 25.6%.

**Q.** What about the Activity [39] of the same compound?
**A.** The Activity was 50.6.
